Source: ChEMBL document CHEMBL1144212, “Design and synthesis of 3-pyrazolyl-thiophene, thieno[2,3-d]pyrimidines as new bioactive and pharmacological activities” (Bioorg Med Chem Lett, 2008)

Assays:
[1] = system: Rattus norvegicus; experiment: Antiinflammatory activity against carrageenan-induced albino rat hind paw edema model at 15 mg/kg, po administered 1 hr before carrageenan challenge measured after 1 hr relative to indomethacin; type: functional
[2] = system: Rattus norvegicus; experiment: Antiinflammatory activity against carrageenan-induced albino rat hind paw edema model assessed as edema rate at 15 mg/kg, po administered 1 hr before carrageenan challenge measured after 4 hrs; type: functional
Procedure, shortened: (§1)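 Albino rats of both sexes were fasted 18 h, five per group. Dosing was 15 mg/kg orally as an aqueous suspension (tween-80/water vehicle), 1 h before subplantar 0.1 mL 1% w/v carrageenin in the left hind paw. Paw volume was measured by mercury plethysmometer before injection, then hourly for 4 h. Edema rate = (Vt − Vo)/Vo.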

[3] = system: Rattus norvegicus; experiment: Antiinflammatory activity against carrageenan-induced albino rat hind paw edema model at 15 mg/kg, po administered 1 hr before carrageenan challenge measured after 4 hrs relative to indomethacin; type: functional
[4] = system: Rattus norvegicus; experiment: Antiinflammatory activity against carrageenan-induced albino rat hind paw edema model at 15 mg/kg, po administered 1 hr before carrageenan challenge measured after 2 hrs relative to indomethacin; type: functional
[5] = system: Rattus norvegicus; experiment: Antiinflammatory activity against carrageenan-induced albino rat hind paw edema model at 15 mg/kg, po administered 1 hr before carrageenan challenge measured after 3 hrs relative to indomethacin; type: functional
[6] = system: Rattus norvegicus; experiment: Antiinflammatory activity against carrageenan-induced albino rat hind paw edema model assessed as edema rate at 15 mg/kg, po administered 1 hr before carrageenan challenge measured after 2 hrs; type: functional; procedure, shortened: as §1
[7] = system: Mus musculus; experiment: Analgesic activity in Swiss albino mouse at 20 mg/kg, po assessed as reaction time after 90 mins by hot plate method; type: functional
Procedure, shortened: (§2)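 Swiss albino mice of both sexes (25–30 g), kept at 22 °C on a 12 h light/dark cycle, in groups of five. Given 20 mg/kg orally as an aqueous suspension; aspirin reference at 20 mg/kg orally. Hot plate at 53 °C. Reaction time (placement to hind-paw licking or jumping) was taken before dosing and at 15, 30, 60 and 90 min; 60 s cut-off.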

[8] = system: Rattus norvegicus; experiment: Gastrointestinal toxicity in carrageenan-induced albino rat hind paw edema model assessed as induction of ulcerogenicity at 15 mg/kg, po; type: organism-based; set-up: dose 15 mg/kg, route oral; conditions: in vivo
[9] = system: Rattus norvegicus; experiment: Antiinflammatory activity against carrageenan-induced albino rat hind paw edema model assessed as edema rate at 15 mg/kg, po administered 1 hr before carrageenan challenge measured after 3 hrs; type: functional; procedure, shortened: as §1
[10] = system: Mus musculus; experiment: Analgesic activity in Swiss albino mouse at 20 mg/kg, po assessed as reaction time after 60 mins by hot plate method; type: functional; procedure, shortened: as §2
[11] = system: Rattus norvegicus; experiment: Antiinflammatory activity against carrageenan-induced albino rat hind paw edema model assessed as edema rate at 15 mg/kg, po administered 1 hr before carrageenan challenge measured after 1 hr; type: functional; procedure, shortened: as §1
[12] = system: Mus musculus; experiment: Analgesic activity in Swiss albino mouse at 20 mg/kg, po assessed as reaction time after 30 mins by hot plate method; type: functional; procedure, shortened: as §2
[13] = system: Shigella dysenteriae; experiment: Antibacterial activity against Shigella dysenteriae AE 14396 after 48 hrs by disc diffusion method; type: functional; conditions: read-out: MIC
[14] = system: Salmonella typhi; experiment: Antibacterial activity against Salmonella typhi AE 14612 after 48 hrs by disc diffusion method; type: functional, Salmonella enterica subsp. enterica serovar Typhi; conditions: Salmonella enterica, read-out: MIC
[15] = system: Fusarium equiseti; experiment: Antifungal activity against Fusarium equiseti (Corda) Sacc after 48 hrs by poisoned-food technique; type: functional; set-up: concentration or dose not given beside the values
[16] = system: Bacillus cereus; experiment: Antibacterial activity against Bacillus cereus BTCC19 after 48 hrs by disc diffusion method; type: functional
Procedure, shortened: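 Disc diffusion on nutrient agar. Compounds were dissolved in DMF at 1 mg/mL, applied per disc. Inhibition zones (mm) were read after 48 h at 28 °C. DMF alone was the negative control; ampicillin was the reference.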

[17] = system: Rattus norvegicus; experiment: Antiinflammatory activity against carrageenan-induced albino rat hind paw edema model assessed as edema rate at 10 mg/kg, po administered 1 hr before carrageenan challenge measured after 3 hrs; type: functional
Procedure, shortened: (§3)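 Indomethacin reference group: 10 mg/kg orally as an aqueous suspension, 1 h before carrageenin. Albino rats of both sexes were fasted 18 h, five per group. Edema was induced by subplantar 0.1 mL 1% w/v carrageenin in the left hind paw. Paw volume was read by mercury plethysmometer before injection and hourly for 4 h. Edema rate = (Vt − Vo)/Vo.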

[18] = system: Rattus norvegicus; experiment: Antiinflammatory activity against carrageenan-induced albino rat hind paw edema model assessed as edema rate at 10 mg/kg, po administered 1 hr before carrageenan challenge measured after 2 hrs; type: functional; procedure, shortened: as §3
[19] = system: Rattus norvegicus; experiment: Antiinflammatory activity against carrageenan-induced albino rat hind paw edema model assessed as edema rate at 10 mg/kg, po administered 1 hr before carrageenan challenge measured after 4 hrs; type: functional; procedure, shortened: as §3
[20] = system: Rattus norvegicus; experiment: Antiinflammatory activity against carrageenan-induced albino rat hind paw edema model assessed as edema rate at 10 mg/kg, po administered 1 hr before carrageenan challenge measured after 1 hr; type: functional; procedure, shortened: as §3

Row | SMILES | Activity [1] [%] | Activity [2] [%] | Activity [3] [%] | Activity [4] [%] | Activity [5] [%] | Activity [6] [%] | Activity [7] [s] | Activity [8] | Activity [9] [%] | Activity [10] [s] | Activity [11] [%] | Activity [12] [s] | zone of inhibition [13] [µg/mL] | zone of inhibition [14] [µg/mL] | inhibition [15] [%] | zone of inhibition [16] [mm] | Activity [17] [%] | Activity [18] [%] | Activity [19] [%] | Activity [20] [%]
1 | CCOC(=O)c1sc(N)c(C(=O)n2nc(C)cc2C)c1C | -7.27 | -0.25 | 0.61 | 19.8 | 25.38 | 7.88 | 9.78 | Non-toxic | 8.46 | 7.62 | 2.58 | 7.72 |  |  |  |  |  |  |  | 
2 | CCOC(=O)c1sc2nc(C)n(N)c(=O)c2c1C | 84.05 | -15.24 | 37.06 | 45.06 | 43.95 | -17.93 | 6.7 |  | -14.65 | 5.04 | -29.82 | 6.46 | 7 | 15 | 37.5 | 15 |  |  |  | 
3 | CCOC(=O)c1sc(NC(C)=O)c(C(=O)OCC)c1C | 42.36 | -5.2 | 12.65 | 30.44 | 0.12 | -12.11 | 6.08 |  | -4 | 5.96 | -15.03 | 7.34 | 14 | 11 | 36.3 | 11 |  |  |  | 
4 | CCOC(=O)c1sc(N)c(C(=O)NN)c1C | 37.85 | -13.32 | 32.39 | 22.22 | 29.4 | -8.84 | 7.86 | Non-toxic | -9.8 | 6.2 | -13.43 | 6.12 | 6 |  | 29.3 | 10 |  |  |  | 
5 | CCOC(=O)c1sc(N)c(C(=O)N/N=C/c2ccc(OC)cc2)c1C | 40.59 | -13.29 | 32.32 | 3.82 | 11.73 | -1.52 | 9.06 |  | -3.91 | 7.72 | -14.4 | 6.42 |  | 12 | 28 | 10 |  |  |  | 
6 | CCOC(=O)c1sc(N)c(C(=O)NNC(N)=S)c1C | 103.04 | -34.62 | 84.19 | 93.52 | 88.21 | -37.21 | 6.14 |  | -29.4 | 5.74 | 36.56 | 5.44 | 13 | 28 | 28 | 20 |  |  |  | 
7 | CCOC(=O)c1sc(N)c(C(=O)NNC=O)c1C | 144.25 | -31.32 | 76.17 | 96 | 88.75 | -38.2 | 4.84 |  | -29.58 | 6.9 | -51.18 | 6.08 | 30 | 34 | 65.6 | 33 |  |  |  | 
8 | CCOC(=O)c1sc(N)c(C(=O)NNc2nc(C)cs2)c1C | 127.23 | -26.53 | 64.52 | 93.42 | 75.99 | -37.17 | 4.7 |  | -25.33 | 6.46 | -45.14 | 6.68 | 28 | 29 | 43.8 | 31 |  |  |  | 
9 | CCOC(=O)c1sc(N)c(C(=O)N2NC(=O)CC2=O)c1C | 74.8 | -26.84 | 65.27 | 78.01 | 65.5 | -31.04 | 10.68 | Non-toxic | -20.9 | 12.42 | -26.54 | 10.22 | 12 | 15 | 40 | 9 |  |  |  | 
10 | CCOC(=O)c1sc2[nH]c(=S)n(N)c(=O)c2c1C | 85.09 | -24.67 | 59.99 | 36.54 | 31.74 | -14.54 | 7.16 |  | -10.58 | 7.24 | -30.19 | 6.6 | 18 | 17 | 47.6 | 19 |  |  |  | 
11 | CC1(C)S[C@@H]2[C@H](NC(=O)[C@H](N)c3ccccc3)C(=O)N2[C@H]1C(=O)O [AMPICILLIN] |  |  |  |  |  |  |  |  |  |  |  |  | 30 | 24 |  | 21 |  |  |  | 
12 | CC(=O)Oc1ccccc1C(=O)O [ASPIRIN] |  |  |  |  |  |  | 7.78 |  |  | 6.56 |  | 6.66 |  |  |  |  |  |  |  | 
13 | COc1ccc2c(c1)c(CC(=O)O)c(C)n2C(=O)c1ccc(Cl)cc1 [INDOMETHACIN] |  |  |  |  |  |  |  |  |  |  |  |  |  |  |  |  | -33.33 | -39.79 | -41.12 | -35.48
